Calpain2 inh – inhibitors of pig calpain II. inhibition, % at 16 µM. actives 0.37% (n = 220,000). purified calpain II, fluorogenic peptide substrate, 30 min. AID 1236;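 active = inhibition above about 50%, limit read from the data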
FXIIa inh – factor XIIa (human) inhibition; P00748; purified FXIIa, Boc-QGR-AMC fluorogenic substrate, 2 h; inhibition, % at 5 µM; actives 0.3% (n = 220,000); AID 800; in the data active = inhibition above about 40%;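 also: 0% = enzyme with no compound and 100% = blank without enzyme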
KLK5 inh – blocks human kallikrein 5 protease activity. recombinant hK5, fluorogenic AMC substrate cleavage. Q9Y337. AID 873. actives 0.59% (n = 210,000). inhibition, % at 5 µM;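 active = inhibition of 40% or more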;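 also: 0% = enzyme controls without compound and 100% = no-enzyme blanks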
Thrombin inh – blocks human thrombin protease activity; P00734; alpha-thrombin, Boc-VPR-AMC fluorogenic substrate cleavage; inhibition, % at 5 µM; actives 0.26% (n = 220,000); AID 1046;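 active = inhibition at or above 40%; inactive = inhibition below 40%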;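 also: 0% = enzyme with no compound and 100% = wells without enzyme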
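System: Human alpha-thrombin protein | Medium: pH 7.5 Tris (50 mM) with NaCl 150 mM, Tween 20 0.05% | Times: Enzyme reaction carried out at room temperature | Detection: AMC fluorescence, 355/460 nm | Evaluation: Percent inhibition scaled between no-compound controls and no-enzyme blanks | Benchmarks: Enzyme without compound as high, wells lacking enzyme as low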
FXIa inh 1536 – blocks human coagulation factor XIa protease activity; P03951; purified FXIa, Boc-Glu-Ala-Arg-AMC fluorogenic substrate; inhibition, % at 5 µM; actives 0.14% (n = 220,000); AID 798;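 active = inhibition of at least 40%; inactive = inhibition below 40%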;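 also: fluorescence of freed AMC excited at 355 nm; 0% = enzyme without compound and 100% = no enzyme blank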
Target sequence (P03951 19-387 limits assumed): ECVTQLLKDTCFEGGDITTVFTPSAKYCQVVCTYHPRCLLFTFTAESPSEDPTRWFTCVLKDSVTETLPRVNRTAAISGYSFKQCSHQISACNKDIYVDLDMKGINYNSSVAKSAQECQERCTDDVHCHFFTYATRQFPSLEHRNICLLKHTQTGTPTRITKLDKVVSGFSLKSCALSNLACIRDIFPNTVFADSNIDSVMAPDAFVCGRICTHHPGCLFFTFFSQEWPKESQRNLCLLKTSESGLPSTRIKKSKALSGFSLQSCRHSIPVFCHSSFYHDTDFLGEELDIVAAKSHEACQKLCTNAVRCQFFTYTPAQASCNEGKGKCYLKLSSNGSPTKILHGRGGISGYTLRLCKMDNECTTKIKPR
Target sequence (P03951 388-625 limits assumed): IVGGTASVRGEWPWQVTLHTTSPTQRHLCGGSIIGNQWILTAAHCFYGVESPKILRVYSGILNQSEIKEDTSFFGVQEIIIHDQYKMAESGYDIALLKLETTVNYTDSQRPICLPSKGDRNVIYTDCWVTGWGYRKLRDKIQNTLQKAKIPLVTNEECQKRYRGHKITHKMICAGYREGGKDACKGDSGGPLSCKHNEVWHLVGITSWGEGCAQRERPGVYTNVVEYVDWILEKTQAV
Numbers without * were called inactive; i = inactive; nt = no result shown. This is a sample that favours compounds with a hit; in the whole collection about 1.4% have one here.

SMILES	Calpain2 inh	FXIIa inh	KLK5 inh	Thrombin inh	FXIa inh 1536
Cc1nn(C)c(=S)n1-c1ccc(Cl)cc1	13.9	30.8	43.8*	0.9	28.1
CCC(C)NCCOCCOc1ccc(C)cc1OC (centres undefined)	27.5	11.0	-3.5	2.5	18.9
CCOC(=O)C(=O)Nc1nc(-c2ccccc2)c(-c2ccccc2)o1	-7.0	-0.6	-4.0	-7.1	-0.1
COC(=O)c1c(NC(NC(C)=O)C(Cl)(Cl)Cl)sc2c1CCCC2 (centres undefined)	54.6*	7.7	-7.0	-2.5	2.5
O=C(c1cc2c(s1)-c1ccccc1S(=O)(=O)C2)N1CCN(Cc2ccccc2)CC1	-19.0	7.4	-9.7	-1.1	4.2
O=C1c2cccc3cccc(c23)C(=O)N1OS(=O)(=O)c1ccccc1	i	-3.4	-32.7	11.6	-17.8
CCc1cc(=O)oc2cc3occ(-c4ccc(OC)c(F)c4)c3cc12	-6.4	5.0	-2.5	-2.5	6.9
COC(=O)c1ccccc1NC(=O)N1CCN(c2ccc(F)cc2)CC1	51.3*	3.2	-5.3	-5.7	-5.3
Cc1ccc2[nH]c(=O)c(N3CCOCC3)c(-c3ccccc3)c2c1	-46.8	2.1	47.4*	16.4	11.9
C/C(=N/NC(=O)CNC(=O)c1ccccn1)c1cccc([N+](=O)[O-])c1	-2.3	6.5	12.7	-6.1	-0.1
N#Cc1cnc(N)c(Br)c1	-6.3	8.9	6.2	-8.6	0.7
O=C(NN1C(=O)c2ccccc2NC1c1ccco1)c1ccc([N+](=O)[O-])cc1 (centres undefined)	61.7*	3.5	0.7	-0.9	2.5
CCN(CC)c1ccc(NC(=O)C(C)C)cc1	22.9	-6.1	-2.3	-4.6	-13.8
CCOC(=O)c1c(NC(NC(C)=O)C(Cl)(Cl)Cl)sc2c1CCCC2 (centres undefined)	2.9	9.2	-6.9	-7.8	3.1
Cc1ccc(C(=O)OCC(=O)NC(=O)c2cccn2C)cc1	-21.6	17.8	-2.8	6.0	1.8
COc1ccc(OCCNc2cc(N3CCOCC3)ccc2[N+](=O)[O-])cc1	92.5*	0.1	-22.9	-0.4	-7.7
CC(=O)CC(c1ccc([N+](=O)[O-])cc1)c1c(O)c2ccccc2oc1=O (centres undefined)	4.1	14.7	-12.5	2.5	3.7
O=C(CSc1cccc[n+]1[O-])NN(c1ccccc1)c1ccccc1	-2.4	5.6	-6.2	2.5	-2.4
CCOc1ccccc1N1CC(C(=O)Nc2cccc(S(=O)(=O)N3CCCCC3)c2)CC1=O (centres undefined)	-25.3	6.2	-2.1	-11.0	-7.0
CC(C(=O)NCc1ccccn1)N1C(=O)c2ccccc2C1=O (centres undefined)	7.2	12.5	33.7	103.8*	18.3
CCc1ccc(NC(=O)C2CC(=O)Nc3ncnn32)cc1 (centres undefined)	-1.7	9.1	-8.6	-6.0	-0.4
CCCn1c(/N=C/c2ccc3c(c2)OCO3)nc2ccccc21	9.2	11.8	43.2*	14.2	5.4
CC1=C(C(=O)NCc2ccccn2)C2(CCC(C)CC2)OC1=O (centres undefined)	0.1	25.5	114.5*	12.4	5.8
COc1ccc(NC(=O)n2nc(OC(=O)c3cccs3)cc2N)cc1	3.0	19.2	6.6	46.4*	18.2
CCC(=O)Nc1cccc(C(=O)/C=C/c2ccc(F)cc2)c1	-15.5	12.0	-0.9	8.7	-0.6
SMILES	Calpain2 inh	FXIIa inh	KLK5 inh	Thrombin inh	FXIa inh 1536
COC(=O)c1sc(S(=O)(=O)N2CCC(C(=O)O)CC2)c(C(=O)OC)c1C	-3.4	14.6	-5.8	0.4	-4.4
COc1ccc(CC(=O)n2nc(-c3ccccc3)nc2NCc2ccco2)cc1	-53.9	12.7	-19.2	92.8*	6.5
O=C(COc1cc(O)c2c(=O)c3ccccc3oc2c1)OCc1ccccc1	2.7	4.6	-0.7	-2.4	-1.8
O=C(Nc1nnc(-c2ccccc2)s1)c1cc(S(=O)(=O)N2CCOCC2)c(Cl)cc1Cl	21.3	41.5*	4.8	4.1	24.9
CCCCCCCCCn1c2c(c(=N)c3c1CCC3)CCCC2	57.9*	8.4	-0.9	-3.2	-1.0
Cc1cc(C(=O)NNC(=O)NC(C)C)no1	14.9	7.0	0.8	0.1	0.2
O=C(O)c1ccc(N/C(=N\S(=O)(=O)c2ccc(Cl)cc2)c2ccccc2)cc1	-14.9	63.5*	19.5	15.5	44.0*
CC(=O)Nc1ccccc1C(=O)C(=O)Nc1cccc(C(=O)NCC2CCCO2)c1 (centres undefined)	93.0*	8.2	-1.9	-1.5	-1.7
CCOc1cccc2c1OC1(C)CC2NC(=O)N1Cc1ccccc1 (centres undefined)	12.0	36.7	37.8	3.7	62.2*
Cc1ccc(N(CCCCN2C(=O)c3ccccc3C2=O)C(=O)c2ccc(Cl)s2)cc1	50.2*	4.9	0.1	4.8	6.2
Cn1c(NC(=O)Cc2cccc3ccccc23)cc(=O)n(C)c1=O	16.9	5.4	-10.2	-6.8	-0.7
COc1ccc(/C=C/C(=O)Nc2ccccc2C)cc1S(=O)(=O)N1CCOCC1	4.0	22.1	18.1	7.8	8.4
Nc1nc(F)cc(NCc2ccccc2)n1	-6.7	5.0	3.9	-1.2	-1.4
Cc1occc1C(=O)N/N=C/c1ccc(Br)s1	28.3	33.6	48.6*	27.7	17.0
CSc1nsc2nc(=O)c(/C=C3\C(C)=Nc4ccc(C)cc43)c(N)n12	-35.7	42.4*	2.4	5.5	10.5
O=C(Oc1ccc(=O)n(-c2ccccc2)n1)c1cccc(Cl)c1	-14.8	17.5	-9.0	5.1	68.0*
Cc1nc(CN2CCN(Cc3nc(C(c4ccccc4)c4ccccc4)no3)CC2)cs1	30.2	4.5	nt	-2.2	-0.3
CC(OC(=O)c1ccncc1)C(=O)NC1CCCC1 (centres undefined)	-30.0	2.2	-10.8	-2.0	-8.2
Cc1sc2ncnc(OCC(=O)NC3CCS(=O)(=O)C3)c2c1C (centres undefined)	6.5	24.1	102.8*	28.6	19.6
O=C(O)c1ccc(N2CCS(=O)(=O)CC2)cc1	-27.3	5.5	-1.6	-5.8	-11.2
O=c1cc(-c2ccc([N+](=O)[O-])cc2)nc2cc(-c3ccc(Cl)cc3)[nH]n12	-12.9	-2.8	48.2*	62.8*	16.5
CSc1nc(SCC(=O)O)c2c3c(sc2n1)COC(C)(C)C3	-2.7	52.0*	22.8	18.2	29.9
CCN1CCN(C(=O)c2cnn3c(C(F)F)cc(-c4ccc(C)cc4)nc23)CC1	-250.2	-3.0	8.2	-5.2	-5.7
COc1cnc(SCc2c(Cl)cccc2Cl)nc1Cl	50.8*	9.7	-4.1	1.5	0.8
CCc1ccc(NC(=S)N(Cc2cccc(Br)c2)CC2CCC(C(=O)O)CC2)cc1 (centres undefined)	-27.0	23.1	65.5*	8.5	25.1
Cc1ccc(NC(=O)c2ccc(OC(=O)COc3cccc(Cl)c3)cc2)cc1	12.3	7.6	-15.4	77.1*	7.0

Assay outcomes from PubChem.
